According to ChEMBL document CHEMBL1130135, “Use of conformationally restricted benzamidines as arginine surrogates in the design of platelet GPIIb-IIIa receptor antagonists” (J Med Chem, 1997):

Key:
Assay type in all cases: protein-complex assay
[1] = target: T1, Integrin alpha-IIb/beta-3 (Homo sapiens, UniProt P05106+P08514); test: Antagonism of fibrinogen binding to a purified human fibrinogen receptor preparation.
Method in brief: (§1)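 ELISA on purified human platelet GPIIb-IIIa with biotinylated fibrinogen as the ligand. Bound fibrinogen was detected with alkaline phosphatase-labeled goat anti-biotin and p-nitrophenyl phosphate substrate. Some runs added BSA at 4.5% (w/v) as a stand-in for plasma albumin.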

Integrin alpha-V/beta-3 = Integrin alpha-V/beta-3 (Homo sapiens, UniProt P05106+P06756); test: Inhibition of adhesive protein binding to alphaV-beta3 vitronectin receptor using ELISA
Integrin alpha-V/beta-3, sequence (P05106 27-788 limits assumed): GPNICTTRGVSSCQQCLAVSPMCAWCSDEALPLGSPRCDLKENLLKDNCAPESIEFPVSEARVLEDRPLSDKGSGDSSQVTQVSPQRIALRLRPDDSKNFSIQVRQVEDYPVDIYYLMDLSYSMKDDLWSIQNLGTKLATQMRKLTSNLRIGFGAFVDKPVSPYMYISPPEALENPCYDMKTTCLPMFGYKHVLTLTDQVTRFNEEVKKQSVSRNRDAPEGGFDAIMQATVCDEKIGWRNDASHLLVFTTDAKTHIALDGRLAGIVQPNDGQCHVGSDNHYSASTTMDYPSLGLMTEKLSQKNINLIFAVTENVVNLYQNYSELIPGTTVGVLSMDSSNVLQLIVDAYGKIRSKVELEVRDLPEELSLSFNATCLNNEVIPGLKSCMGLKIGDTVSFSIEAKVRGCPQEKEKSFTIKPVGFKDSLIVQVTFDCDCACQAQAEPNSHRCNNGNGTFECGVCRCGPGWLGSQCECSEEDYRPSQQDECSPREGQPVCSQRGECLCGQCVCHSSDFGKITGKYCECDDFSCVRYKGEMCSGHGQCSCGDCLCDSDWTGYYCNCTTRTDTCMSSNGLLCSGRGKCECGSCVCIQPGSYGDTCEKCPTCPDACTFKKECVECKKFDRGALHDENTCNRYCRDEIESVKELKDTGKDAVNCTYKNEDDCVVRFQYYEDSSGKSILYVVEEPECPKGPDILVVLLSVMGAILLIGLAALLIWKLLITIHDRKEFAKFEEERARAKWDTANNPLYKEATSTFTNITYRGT
Integrin alpha-V/beta-3, sequence (P06756 31-889 limits assumed): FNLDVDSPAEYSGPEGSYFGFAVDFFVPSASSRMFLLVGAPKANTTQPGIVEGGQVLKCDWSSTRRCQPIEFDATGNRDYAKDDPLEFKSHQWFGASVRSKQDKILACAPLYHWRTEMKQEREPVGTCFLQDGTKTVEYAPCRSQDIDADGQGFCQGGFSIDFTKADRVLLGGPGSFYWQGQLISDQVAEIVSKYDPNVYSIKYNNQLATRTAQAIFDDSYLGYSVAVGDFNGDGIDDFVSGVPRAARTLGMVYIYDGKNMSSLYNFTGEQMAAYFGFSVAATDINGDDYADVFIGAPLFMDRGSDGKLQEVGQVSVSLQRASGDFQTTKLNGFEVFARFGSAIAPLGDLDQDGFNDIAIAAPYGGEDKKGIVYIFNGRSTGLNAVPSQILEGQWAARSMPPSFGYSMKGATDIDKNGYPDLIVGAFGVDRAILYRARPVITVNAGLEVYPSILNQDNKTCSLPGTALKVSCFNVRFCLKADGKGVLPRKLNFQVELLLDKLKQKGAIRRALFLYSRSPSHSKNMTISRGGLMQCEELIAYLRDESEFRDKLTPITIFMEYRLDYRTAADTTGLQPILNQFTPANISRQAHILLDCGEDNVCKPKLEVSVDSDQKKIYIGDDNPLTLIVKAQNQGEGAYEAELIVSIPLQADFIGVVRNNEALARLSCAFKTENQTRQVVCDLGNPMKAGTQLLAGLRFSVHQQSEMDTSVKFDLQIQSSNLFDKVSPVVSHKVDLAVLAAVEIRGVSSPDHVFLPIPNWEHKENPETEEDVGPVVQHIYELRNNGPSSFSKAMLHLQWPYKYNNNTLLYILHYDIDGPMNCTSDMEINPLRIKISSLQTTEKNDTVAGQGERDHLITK
Integrin alpha-V/beta-3, sequence (P06756 891-1048 limits assumed): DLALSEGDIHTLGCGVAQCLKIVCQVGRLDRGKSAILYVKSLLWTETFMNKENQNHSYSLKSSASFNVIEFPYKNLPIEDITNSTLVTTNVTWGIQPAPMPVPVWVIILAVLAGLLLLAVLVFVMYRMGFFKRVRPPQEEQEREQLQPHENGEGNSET
Method in brief: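 Vitronectin receptor ELISA on purified human placenta αvβ3 with biotinylated vitronectin as the ligand. Detection used alkaline phosphatase-labeled goat anti-biotin and p-nitrophenol phosphate. Compounds were tested up to 100 μM.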

[2] = target: T1, Integrin alpha-IIb/beta-3; test: Inhibition of fibrinogen binding to purified Fibrinogen Receptor preparation in enzyme-linked immunosorbent assay (ELISA); method in brief: as §1

T1 sequence (P05106 27-788 limits assumed): as the sequence (P05106 27-788 limits assumed) above
T1 sequence (P08514 32-887 limits assumed): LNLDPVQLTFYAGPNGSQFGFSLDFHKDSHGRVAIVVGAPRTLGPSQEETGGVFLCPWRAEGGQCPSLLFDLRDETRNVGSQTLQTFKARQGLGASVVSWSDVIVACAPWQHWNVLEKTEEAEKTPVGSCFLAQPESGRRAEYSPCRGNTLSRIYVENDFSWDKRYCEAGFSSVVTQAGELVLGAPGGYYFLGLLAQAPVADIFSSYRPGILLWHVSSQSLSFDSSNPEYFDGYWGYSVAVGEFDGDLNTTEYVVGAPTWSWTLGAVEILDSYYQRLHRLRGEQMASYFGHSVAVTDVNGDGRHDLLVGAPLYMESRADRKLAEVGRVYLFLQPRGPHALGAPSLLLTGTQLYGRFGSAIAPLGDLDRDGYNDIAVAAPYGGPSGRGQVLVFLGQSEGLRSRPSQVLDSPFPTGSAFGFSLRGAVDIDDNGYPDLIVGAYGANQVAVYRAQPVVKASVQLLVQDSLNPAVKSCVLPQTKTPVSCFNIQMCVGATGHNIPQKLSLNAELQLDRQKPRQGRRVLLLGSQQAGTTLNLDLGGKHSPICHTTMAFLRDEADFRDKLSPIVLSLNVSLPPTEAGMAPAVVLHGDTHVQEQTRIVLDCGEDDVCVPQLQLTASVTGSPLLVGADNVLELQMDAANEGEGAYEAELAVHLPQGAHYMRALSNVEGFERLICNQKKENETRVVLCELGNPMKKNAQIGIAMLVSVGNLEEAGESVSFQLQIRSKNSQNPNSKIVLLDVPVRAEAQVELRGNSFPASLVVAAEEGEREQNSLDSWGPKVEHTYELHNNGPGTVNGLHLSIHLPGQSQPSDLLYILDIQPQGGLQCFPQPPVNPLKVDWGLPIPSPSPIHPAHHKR
T1 sequence (P08514 891-1039 limits assumed): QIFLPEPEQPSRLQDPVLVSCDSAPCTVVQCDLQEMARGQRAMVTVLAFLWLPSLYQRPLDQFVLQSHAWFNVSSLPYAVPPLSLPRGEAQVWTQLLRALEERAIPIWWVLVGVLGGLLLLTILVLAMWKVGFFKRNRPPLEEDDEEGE

## N=C(N)c1ccc2sc(C(=O)NCCCCCCC(=O)O)cc2c1
[1]
  IC50: 0.85 µM

## N=C(N)c1ccc2c(C(=O)NCCCCCCC(=O)O)c[nH]c2c1
Integrin alpha-V/beta-3
  IC50: > 100 µM

## N=C(N)c1ccc2[nH]c(C(=O)NCC(=O)NCCCC(=O)O)cc2c1
[1]
  IC50: 9.9 µM

## CCC(CCCCCNC(=O)c1cc2cc(C(=N)N)ccc2[nH]1)C(=O)O (stereo not drawn)
[1]
  IC50: 27 µM

## N=C(N)c1ccc(OCC(=O)NCCCCCCC(=O)O)cc1
[1]
  IC50: 1.1 µM

## CCCCC(CCCCNC(=O)c1cc2cc(C(=N)N)ccc2[nH]1)CC(=O)O (stereo not drawn)
[1]
  IC50: 0.79 µM

## Cn1c(C(=O)NCCCCCCC(=O)O)cc2cc(C(=N)N)ccc21
[1]
  IC50: 2.9 µM

## N=C(N)c1ccc2[nH]c(C(=O)NCCCCC(CC(=O)O)c3ccccc3)cc2c1 (stereo not drawn)
[1]
  IC50: 0.46 µM

## CC(CCCCCNC(=O)c1cc2cc(C(=N)N)ccc2[nH]1)C(=O)O (stereo not drawn)
[1]
  IC50: 6.9 µM

## N=C(N)c1ccc2oc(C(=O)NCCCCCCCC(=O)O)cc2c1
[2]
  IC50: 3.3 µM

## N=C(N)c1ccc2oc(C(=O)NCCCCCC(=O)O)cc2c1
[1]
  IC50: 2.3 µM

## N=C(N)c1ccc2[nH]c(C(=O)NCCC(=O)NCCC(=O)O)cc2c1
[1]
  IC50: 0.76 µM

## CN(CCCCCCC(=O)O)C(=O)c1cc2cc(C(=N)N)ccc2[nH]1
[1]
  IC50: 0.34 µM

## N=C(N)c1ccc2[nH]c(C(=O)NCc3ccc(CCC(=O)O)cc3)cc2c1
[1]
  IC50: 4 µM

## N=C(N)c1ccc2oc(C(=O)NCCCCCCC(=O)O)cc2c1
Integrin alpha-V/beta-3
  IC50: > 100 µM

## CCC(CCCCNC(=O)c1cc2cc(C(=N)N)ccc2[nH]1)CC(=O)O (stereo not drawn)
[1]
  IC50: 0.44 µM

## CCCCCCC(CCCCNC(=O)c1cc2cc(C(=N)N)ccc2[nH]1)CC(=O)O (stereo not drawn)
[1]
  IC50: 0.59 µM

## Cc1c(C(=O)NCCCCCCC(=O)O)[nH]c2ccc(C(=N)N)cc12
[1]
  IC50: 1.7 µM

## CC(CCCCNC(=O)c1cc2cc(C(=N)N)ccc2[nH]1)CC(=O)O (stereo not drawn)
[1]
  IC50: 0.31 µM

## N=C(N)c1ccc2c(C(=O)NCCCCCCC(=O)O)[nH]nc2c1
Integrin alpha-V/beta-3
  IC50: > 100 µM
[1]
  IC50: 0.02 µM

## N=C(N)c1ccc2cc(C(=O)NCCCCCCC(=O)O)oc2c1
[1]
  IC50: 1.1 µM

## N=C(N)c1ccc2[nH]c(C(=O)NCCCC(=O)NCC(=O)O)cc2c1
[1]
  IC50: 7.4 µM
